# In ChEMBL document CHEMBL1177669, “Synthesis and biological study of 3-(phenylsulfonyl)thieno[2,3-e][1,2,3]triazolo[1,5-a]pyrimidines as potent and selective serotonin 5-HT6 receptor antagonists” (Bioorg Med Chem, 2010):
# Molecular target: 5-hydroxytryptamine receptor 6 (Homo sapiens, UniProt P50406)
# Assay: Antagonist activity at human recombinant 5HT6 receptor expressed in HEK293 cells assessed as inhibition of serotonin-induced cAMP production
# Format: functional, cell-based
# Summary of the method: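 HEK293 cells stably expressing recombinant human 5-HT6R, stimulated with serotonin. cAMP from adenylyl cyclase measured by LANCE. Compounds screened at 5 and 10 μM. IC50 determined for compounds giving more than 50% inhibition of cAMP synthesis at 5 μM.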
# 5-hydroxytryptamine receptor 6, sequence (P50406 whole entry): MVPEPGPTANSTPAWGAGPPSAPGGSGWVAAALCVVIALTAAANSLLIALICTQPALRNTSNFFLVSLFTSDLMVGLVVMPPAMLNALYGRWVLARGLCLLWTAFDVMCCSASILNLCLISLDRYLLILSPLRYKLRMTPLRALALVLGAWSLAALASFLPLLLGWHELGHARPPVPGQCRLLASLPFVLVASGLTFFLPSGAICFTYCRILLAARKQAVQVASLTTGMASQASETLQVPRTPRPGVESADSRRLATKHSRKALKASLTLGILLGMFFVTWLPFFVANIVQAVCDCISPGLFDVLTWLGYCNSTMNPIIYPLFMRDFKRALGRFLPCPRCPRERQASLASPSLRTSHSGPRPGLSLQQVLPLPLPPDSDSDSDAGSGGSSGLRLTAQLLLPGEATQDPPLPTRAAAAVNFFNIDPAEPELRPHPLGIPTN
row,IC50,SMILES
1,1080 nM,CC(Cc1ccccc1)Nc1nc2c(S(=O)(=O)c3ccccc3)nnn2c2ccsc12 (configuration not stated)
2,150 nM,COCCCNc1nc2c(S(=O)(=O)c3cccc(Cl)c3)nnn2c2ccsc12
3,> 5000 nM,COCCNc1nc2c(S(=O)(=O)c3ccc(C(C)C)cc3)nnn2c2ccsc12
4,1540 nM,O=S(=O)(c1cccc(Cl)c1)c1nnn2c1nc(N1CCCCCC1)c1sccc12
5,170 nM,Cc1ccc(C)c(S(=O)(=O)c2nnn3c2nc(NC(C)c2ccccc2)c2sccc23)c1 (configuration not stated)
6,69 nM,O=S(=O)(c1cccc(Cl)c1)c1nnn2c1nc(NC1CCCCC1)c1sccc12
7,1990 nM,NC(=O)C1CCN(c2nc3c(S(=O)(=O)c4ccccc4)nnn3c3ccsc23)CC1
8,90 nM,Cc1ccc(S(=O)(=O)c2nnn3c2nc(NCc2cccs2)c2sccc23)cc1C
9,1750 nM,CCc1ccc(S(=O)(=O)c2nnn3c2nc(Nc2cccc(C)c2)c2sccc23)cc1
10,260 nM,COCCCNc1nc2c(S(=O)(=O)c3ccccc3)nnn2c2ccsc12
11,1330 nM,Cc1ccc(S(=O)(=O)c2nnn3c2nc(N(C)Cc2ccccc2)c2sccc23)cc1C
12,770 nM,Cc1ccc(S(=O)(=O)c2nnn3c2nc(NCc2ccco2)c2sccc23)cc1C
13,780 nM,CN(C)CCN(C)c1nc2c(S(=O)(=O)c3cccc(Cl)c3)nnn2c2ccsc12 [listing 1 of 2 here]
14,220 nM,Cc1ccc(S(=O)(=O)c2nnn3c2nc(NCc2cccs2)c2sccc23)cc1
15,820 nM,O=S(=O)(c1cccc(Cl)c1)c1nnn2c1nc(NCCc1ccccc1)c1sccc12
16,> 5000 nM,COCCCNc1nc2c(S(=O)(=O)c3ccc(Cl)cc3)nnn2c2ccsc12
17,2380 nM,COCCCNc1nc2c(S(=O)(=O)c3ccc(C)c(C)c3)nnn2c2ccsc12
18,1000 nM,Cc1cccc(Nc2nc3c(S(=O)(=O)c4ccc(C(C)C)cc4)nnn3c3ccsc23)c1C
19,410 nM,O=S(=O)(c1ccc(Cl)cc1)c1nnn2c1nc(NCc1ccco1)c1sccc12
20,290 nM,O=S(=O)(c1ccccc1)c1nnn2c1nc(NCc1ccc3c(c1)OCO3)c1sccc12
21,920 nM,O=S(=O)(c1cccc(Cl)c1)c1nnn2c1nc(Nc1ccccc1)c1sccc12
22,500 nM,Cc1ccc(S(=O)(=O)c2nnn3c2nc(NCc2ccco2)c2sccc23)cc1
23,1100 nM,CCN(Cc1ccccc1)c1nc2c(S(=O)(=O)c3cc(C)ccc3C)nnn2c2ccsc12
24,690 nM,O=S(=O)(c1ccccc1)c1nnn2c1nc(NCc1ccc(F)cc1)c1sccc12

row,IC50,SMILES
1,2170 nM,COCCNc1nc2c(S(=O)(=O)c3ccc(Cl)cc3)nnn2c2ccsc12
2,570 nM,CCN(Cc1ccccc1)c1nc2c(S(=O)(=O)c3ccc(Cl)cc3)nnn2c2ccsc12
3,710 nM,Cc1ccc(C)c(S(=O)(=O)c2nnn3c2nc(NCc2cccs2)c2sccc23)c1
4,1070 nM,O=S(=O)(c1cccc(Cl)c1)c1nnn2c1nc(Nc1cccc(C(F)(F)F)c1)c1sccc12
5,960 nM,Cc1ccc(S(=O)(=O)c2nnn3c2nc(NCCc2ccccc2)c2sccc23)cc1
6,190 nM,COCCNc1nc2c(S(=O)(=O)c3ccccc3)nnn2c2ccsc12
7,1380 nM,CCc1cccc(Nc2nc3c(S(=O)(=O)c4ccc(C)cc4)nnn3c3ccsc23)c1
8,800 nM,Cc1cccc(Nc2nc3c(S(=O)(=O)c4ccc(Cl)cc4)nnn3c3ccsc23)c1C
9,580 nM,CCN(Cc1ccccc1)c1nc2c(S(=O)(=O)c3ccc(Br)cc3)nnn2c2ccsc12
10,120 nM,Cc1ccc(S(=O)(=O)c2nnn3c2nc(NCc2cccc(Cl)c2)c2sccc23)cc1
11,1430 nM,Cc1ccc(S(=O)(=O)c2nnn3c2nc(Nc2ccc(Cl)cc2)c2sccc23)cc1C
12,580 nM,CN(C)CCN(C)c1nc2c(S(=O)(=O)c3cccc(Cl)c3)nnn2c2ccsc12 [listing 2 of 2 here]
13,290 nM,COc1ccccc1CNc1nc2c(S(=O)(=O)c3ccccc3)nnn2c2ccsc12
14,37 nM,CC(Nc1nc2c(S(=O)(=O)c3ccccc3)nnn2c2ccsc12)c1ccccc1 (configuration not stated)
15,1990 nM,Cc1ccc(C)c(S(=O)(=O)c2nnn3c2nc(N2CCC(C)CC2)c2sccc23)c1
16,1480 nM,Cc1ccc(C)c(S(=O)(=O)c2nnn3c2nc(N(C)Cc2ccccc2)c2sccc23)c1
17,46 nM,Cc1ccc(S(=O)(=O)c2nnn3c2nc(NCCC(C)C)c2sccc23)cc1C
18,60 nM,CCCCNc1nc2c(S(=O)(=O)c3cccc(Cl)c3)nnn2c2ccsc12
19,740 nM,Cc1ccc(S(=O)(=O)c2nnn3c2nc(NCc2ccc(F)cc2)c2sccc23)cc1
20,1370 nM,COc1cccc(CNc2nc3c(S(=O)(=O)c4ccccc4)nnn3c3ccsc23)c1
21,2010 nM,Cc1ccc(C)c(Nc2nc3c(S(=O)(=O)c4ccc(Br)cc4)nnn3c3ccsc23)c1
22,1150 nM,COc1ccccc1Nc1nc2c(S(=O)(=O)c3ccc(Cl)cc3)nnn2c2ccsc12
23,1200 nM,CC(C)Nc1nc2c(S(=O)(=O)c3ccc(Cl)cc3)nnn2c2ccsc12
24,580 nM,COc1ccccc1CNc1nc2c(S(=O)(=O)c3ccc(C)cc3)nnn2c2ccsc12

row,IC50,SMILES
1,1620 nM,O=S(=O)(c1ccc(Br)cc1)c1nnn2c1nc(NCC1CCCO1)c1sccc12 (configuration not stated)
2,1210 nM,Cc1ccc(Nc2nc3c(S(=O)(=O)c4cccc(Cl)c4)nnn3c3ccsc23)cc1
3,670 nM,Cc1ccc(C)c(S(=O)(=O)c2nnn3c2nc(NCCc2ccccc2)c2sccc23)c1
4,1220 nM,CCN(CC)c1nc2c(S(=O)(=O)c3cccc(Cl)c3)nnn2c2ccsc12
5,960 nM,O=S(=O)(c1ccc(Cl)cc1)c1nnn2c1nc(NC1CCCCC1)c1sccc12
6,180 nM,Cc1ccc(S(=O)(=O)c2nnn3c2nc(NC(C)c2ccccc2)c2sccc23)cc1 (configuration not stated)
7,1250 nM,Cc1ccc(S(=O)(=O)c2nnn3c2nc(NCc2ccc4c(c2)OCO4)c2sccc23)cc1
8,1350 nM,Cc1ccc(Nc2nc3c(S(=O)(=O)c4ccc(Br)cc4)nnn3c3ccsc23)cc1C
9,140 nM,O=S(=O)(c1cccc(Cl)c1)c1nnn2c1nc(NC1CCCCCC1)c1sccc12
10,790 nM,Cc1ccc(S(=O)(=O)c2nnn3c2nc(NC2CCCCCC2)c2sccc23)cc1
11,680 nM,Cc1ccc(S(=O)(=O)c2nnn3c2nc(NC(C)Cc2ccccc2)c2sccc23)cc1C (configuration not stated)
12,2030 nM,Cc1ccc(S(=O)(=O)c2nnn3c2nc(NC2CCCC2)c2sccc23)cc1
13,890 nM,Cc1ccc(C)c(S(=O)(=O)c2nnn3c2nc(NCC2CCCO2)c2sccc23)c1 (configuration not stated)
14,600 nM,O=S(=O)(c1ccccc1)c1nnn2c1nc(Nc1ccc(F)cc1)c1sccc12
15,59 nM,O=S(=O)(c1ccccc1)c1nnn2c1nc(NCc1ccccc1)c1sccc12
16,250 nM,Cc1ccc(S(=O)(=O)c2nnn3c2nc(NCC2CCCO2)c2sccc23)cc1 (configuration not stated)
17,1830 nM,CC(C)c1ccc(S(=O)(=O)c2nnn3c2nc(NCc2ccccc2Cl)c2sccc23)cc1
18,> 5000 nM,O=S(=O)(c1ccccc1)c1nnn2c1nc(Nc1nc3ccccc3s1)c1sccc12
19,590 nM,Cc1ccc(S(=O)(=O)c2nnn3c2nc(Nc2cccc(C)c2C)c2sccc23)cc1
20,740 nM,Cc1ccc(C)c(Nc2nc3c(S(=O)(=O)c4cccc(Cl)c4)nnn3c3ccsc23)c1
21,860 nM,Cc1ccc(C)c(S(=O)(=O)c2nnn3c2nc(NCCC(C)C)c2sccc23)c1
22,> 5000 nM,COCCCNc1nc2c(S(=O)(=O)c3ccc(Br)cc3)nnn2c2ccsc12
23,590 nM,Cc1cccc(Nc2nc3c(S(=O)(=O)c4ccc(C(C)C)cc4)nnn3c3ccsc23)c1
24,1490 nM,COCCNc1nc2c(S(=O)(=O)c3ccc(C)cc3)nnn2c2ccsc12
